Assay results taken from ChEMBL document CHEMBL1629554, “Activity of the small modified amino acid alpha-hydroxy glycineamide on in vitro and in vivo human immunodeficiency virus type 1 capsid assembly and infectivity” (Antimicrob Agents Chemother, 2008).
The source made the active and inactive calls. The rule behind the calls is not given here.

Tests used:
[1] = system: FM3A; assay: Cytotoxic activity against mouse FM3A cells at 1000 uM after 14 days by trypan blue assay; assay type: cell-based; conditions: 336 h
How it was run: (§1)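 PBMC (600,000 cells/ml) or cell lines (200,000 cells/ml) cultured 14 days with 25, 100, 250, 500 or 1,000 μM compound; viable and dead cells counted in a counting chamber after 0.4% trypan blue staining.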

[2] = Cytotoxic activity against human Molt4/C8 cells at 1000 uM after 14 days by trypan blue assay; assay type: cell-based; conditions: molt-4, 336 h; how it was run: as §1
[3] = system: CCRF-CEM; assay: Cytotoxic activity against human CEM cells at 1000 uM after 14 days by trypan blue assay; assay type: cell-based; conditions: 336 h; how it was run: as §1
[4] = system: PBMC; assay: Effect on PHA-induced human PBMC cell proliferation up to 400 uM by beta scintillation counting; assay type: functional, cell-based
How it was run: (§2)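 PBMC (600,000 cells/ml) cultured 96 h in RPMI/10% FCS with PHA (2.5 μg/ml) and compound at 10–2,000 μM; [³H]thymidine (1 μCi/100,000 cells) added 8 h before end. Lysed cells harvested on nitrocellulose filters, cpm by β-scintillation counting. Untreated cells and cyclosporine (1 μg/ml) as controls.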

[5] = system: PBMC; assay: Effect on PHA-induced human PBMC cell proliferation at 2000 uM by beta scintillation counting; assay type: functional, cell-based; how it was run: as §2
[6] = system: Vesicular stomatitis virus; assay: Antiviral activity against Vesicular stomatitis virus infected in human HeLa cells; assay type: functional, organism-based
[7] = system: Human respirovirus 3; assay: Antiviral activity against Parainfluenza virus 3 infected in african green monkey Vero cells; assay type: functional, organism-based; conditions: Human respirovirus 3, Vero
How it was run: (§3)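 Cell cultures grown to confluence in microtiter wells, inoculated with 100 TCID50 of virus; after 1 h adsorption, residual virus removed, then incubated with fivefold dilutions of test compound. Viral cytopathicity scored once complete in untreated infected control cultures.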

[8] = system: Human alphaherpesvirus 2; assay: Antiviral activity against Herpes simplex virus type 2 infected in HEL cells; assay type: functional, organism-based; conditions: Human alphaherpesvirus 2, HEL; how it was run: as §3
[9] = system: Vaccinia virus; assay: Antiviral activity against Vaccinia virus infected in HEL cells; assay type: functional, organism-based; conditions: Orthopoxvirus vaccinia
[10] = system: Human immunodeficiency virus 1; assay: Antiviral activity against HIV-1 assessed as inhibition of viral p24 tubular protein assembly by spectrophotometry; assay type: functional, organism-based
[11] = system: Human immunodeficiency virus 1; assay: Antiviral activity against HIV-1 assessed as inhibition of viral p24 tubular protein assembly at 100 uM by spectrophotometry; assay type: functional, organism-based
[12] = system: Human immunodeficiency virus 1; assay: Antiviral activity against HIV-1 assessed as inhibition of viral p24 tubular protein assembly at 100 uM by TEM assay; assay type: functional, organism-based
[13] = system: Human immunodeficiency virus 1; assay: Antiviral activity against HIV-1 assessed as inhibition of viral p24 tubular protein assembly at 50 uM by TEM assay; assay type: functional, organism-based
[14] = system: Human immunodeficiency virus 1; assay: Antiviral activity against HIV-1 infected in human HeLa cells assessed as inhibition of viral p24 tubular assembly at 100 uM by TEM assay; assay type: functional, organism-based
How it was run: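 HeLa-tat cells (10⁵) seeded 1 day before, transfected (FuGENE6) with pC37M plasmid expressing p17-p24 fusion, 100 μM compound in culture medium. At 48–72 h posttransfection fixed in fresh 2.5% glutaraldehyde and intracellular tubular structures examined by TEM.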

[15] = system: Human immunodeficiency virus 1; assay: Antiviral activity against HIV-1 SF-2 infected in human H9 cells assessed as appearance of immature viral core morphology at 10 uM by TEM (reference value: 9%); assay type: functional
[16] = system: Human immunodeficiency virus 1; assay: Antiviral activity against HIV-1 SF-2 infected in human H9 cells assessed as appearance of parallel slice of dense core viral particles at 10 uM by TEM assay (reference value: 41%); assay type: functional
[17] = system: Human immunodeficiency virus 1; assay: Antiviral activity against HIV-1 SF-2 infected in human H9 cells assessed as appearance of tangential slice of dense core viral particles at 10 uM by TEM assay (reference value: 29%); assay type: functional
[18] = system: Human immunodeficiency virus 1; assay: Antiviral activity against HIV-1 SF-2 infected in human H9 cells assessed as appearance of partially empty core viral particles at 10 uM by TEM assay (reference value: 13%); assay type: functional
[19] = system: Human immunodeficiency virus 1; assay: Antiviral activity against HIV-1 SF-2 infected in human H9 cells assessed as appearance of empty core viral particles at 10 uM by TEM assay (reference value: 0%); assay type: functional
[20] = system: Human immunodeficiency virus 1; assay: Antiviral activity against HIV-1 SF-2 infected in human H9 cells assessed as appearance of tubular core viral particles at 10 uM by TEM assay (reference value: 6%); assay type: functional
[21] = system: Human immunodeficiency virus 1; assay: Antiviral activity against HIV-1 SF-2 infected in human H9 cells assessed as appearance of irregular core viral particles at 10 uM by TEM assay (reference value: 1%); assay type: functional
[22] = system: Human immunodeficiency virus 1; assay: Antiviral activity against HIV-1 SF-2 infected in human H9 cells assessed as appearance of two separate core structured viral particles at 10 uM by TEM assay (reference value: 0%); assay type: functional
[23] = system: Human immunodeficiency virus 1; assay: Antiviral activity against HIV-1 SF-2 infected in human H9 cells assessed as appearance of distorted core structured viral particles by TEM assay; assay type: functional
[24] = system: Human immunodeficiency virus 1; assay: Antiviral activity against reverse transcriptase and protease inhibitor-resistant HIV-1 isolate HI90-79 harboring reverse transcriptase M230V and protease M36I, […], A71T, I93L mutant gene infected in human PBMC; assay type: functional, organism-based; conditions: Human immunodeficiency virus 1, isolate HI90-79
How it was run: (§4)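 Clinical isolate stocks were grown in PBMC and titred by 10-fold serial dilution (TCID50). PBMC (600,000 cells/ml) were infected at 100 TCID50 and cultured with 1, 4, 16, 64 or 256 μM α-HGA, in duplicate, with untreated infected controls. Medium was changed on days 5–7. Supernatant p24 was measured by sandwich ELISA against a recombinant p24 standard up to day 14, and EC50 was derived.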

[25] = system: Human immunodeficiency virus 1; assay: Antiviral activity against reverse transcriptase and protease inhibitor-resistant HIV-1 isolate HI90-317 harboring reverse transcriptase M41L, T215Y and protease M36I, […], A71T, I93L mutant gene infected in human PBMC; assay type: functional, organism-based; conditions: Human immunodeficiency virus 1, isolate HI90-317; how it was run: as §4
[26] = system: Human immunodeficiency virus 1; assay: Antiviral activity against reverse transcriptase and protease inhibitor-resistant HIV-1 isolate HI93-49 harboring reverse transcriptase L74V, V106I and protease […] mutant gene infected in human PBMC; assay type: functional, organism-based; conditions: Human immunodeficiency virus 1, isolate HI93-49; how it was run: as §4
[27] = system: Human immunodeficiency virus 1; assay: Antiviral activity against reverse transcriptase and protease inhibitor-resistant HIV-1 isolate HI93-124 harboring reverse transcriptase N67D, T69D, K70R, T215F, K219Q and protease […] mutant gene infected in human PBMC; assay type: functional, organism-based; conditions: Human immunodeficiency virus 1, isolate HI93-124; how it was run: as §4
[28] = system: Human immunodeficiency virus 1; assay: Antiviral activity against reverse transcriptase and protease inhibitor-resistant HIV-1 isolate HI94-18 harboring reverse transcriptase M230S mutant gene infected in human PBMC; assay type: functional, organism-based; conditions: Human immunodeficiency virus 1, isolate HI94-18; how it was run: as §4
[29] = system: Human immunodeficiency virus 1; assay: Antiviral activity against reverse transcriptase and protease inhibitor-resistant HIV-1 isolate HI95-10 harboring reverse transcriptase V179I and protease M36I, L63P mutant gene infected in human PBMC; assay type: functional, organism-based; conditions: Human immunodeficiency virus 1, isolate HI95-10; how it was run: as §4
[30] = system: Human immunodeficiency virus 1; assay: Antiviral activity against reverse transcriptase and protease inhibitor-resistant HIV-1 isolate HI96-88 harboring reverse transcriptase M41L, E44A, D67N, T69D, L210W, T215Y and protease L63P mutant gene infected in human PBMC; assay type: functional, organism-based; conditions: Human immunodeficiency virus 1, isolate HI96-88; how it was run: as §4
[31] = system: Human immunodeficiency virus 1; assay: Antiviral activity against reverse transcriptase and protease inhibitor-resistant HIV-1 isolate HI96-90 harboring reverse transcriptase M41L, E44A, V118L, M184V, L210W, T215Y and protease L10I, L63P mutant gene infected in human PBMC; assay type: functional, organism-based; conditions: Human immunodeficiency virus 1, isolate HI96-90; how it was run: as §4
[32] = system: Human immunodeficiency virus 1; assay: Antiviral activity against reverse transcriptase and protease inhibitor-resistant HIV-1 isolate HI97-59 harboring reverse transcriptase M184V, L210W, T215Y and protease L10I, L63T mutant gene infected in human PBMC; assay type: functional, organism-based; conditions: Human immunodeficiency virus 1, isolate HI97-59; how it was run: as §4
[33] = system: Human immunodeficiency virus 1; assay: Antiviral activity against reverse transcriptase and protease inhibitor-resistant HIV-1 isolate HI98-9 harboring reverse transcriptase M41L, M184V, T215Y and protease L10I, L24I, L63P, V77I, V82T/S mutant gene infected in human PBMC; assay type: functional, organism-based; conditions: Human immunodeficiency virus 1, isolate HI98-9; how it was run: as §4
[34] = system: Human immunodeficiency virus 1; assay: Antiviral activity against reverse transcriptase and protease inhibitor-resistant HIV-1 isolate HI98-80 harboring reverse transcriptase M41L, D67N, M184V, T215F, K219Q and protease M36I mutant gene infected in human PBMC; assay type: functional, organism-based; conditions: Human immunodeficiency virus 1, isolate HI98-80; how it was run: as §4
[35] = system: Human immunodeficiency virus 1; assay: Antiviral activity against reverse transcriptase and protease inhibitor-resistant HIV-1 isolate HI98-82 harboring reverse transcriptase M184V and protease L10I, I47M, L63P, I93L mutant gene infected in human PBMC; assay type: functional, organism-based; conditions: Human immunodeficiency virus 1, isolate HI98-82; how it was run: as §4
[36] = system: Human immunodeficiency virus 1; assay: Antiviral activity against reverse transcriptase and protease inhibitor-resistant HIV-1 isolate HI98-96 harboring reverse transcriptase D67N, T69N, K70R, A98G, M184V, T215F, K219Q and protease L63P, G73T, D60E, L90M mutant gene infected in human PBMC; assay type: functional, organism-based; conditions: Human immunodeficiency virus 1, isolate HI98-96; how it was run: as §4
[37] = system: Human immunodeficiency virus 1; assay: Antiviral activity against reverse transcriptase and protease inhibitor-resistant HIV-1 isolate HI98-100 harboring reverse transcriptase M41L, A98G, M184V, L210W, T215Y and protease L10F,K20R, M36I, M46I, L63P, V82A mutant gene infected in human PBMC; assay type: functional, organism-based; conditions: Human immunodeficiency virus 1, isolate HI98-100; how it was run: as §4
[38] = system: Human immunodeficiency virus 1; assay: Antiviral activity against reverse transcriptase and protease inhibitor-resistant HIV-1 isolate HI99-58 harboring reverse transcriptase D67N, K70R, A98S, Y181C, K219Q and protease M36I, L63P, I93L mutant gene infected in human PBMC; assay type: functional, organism-based; conditions: Human immunodeficiency virus 1, isolate HI99-58; how it was run: as §4
[39] = system: Human immunodeficiency virus 1; assay: Antiviral activity against HIV-1 SF-2 infected in human PBMC; assay type: functional, organism-based; conditions: Human immunodeficiency virus 1, SF-2
[40] = system: Human immunodeficiency virus 1; assay: Antiviral activity against HIV-1 pNL4-3 infected in human PBMC; assay type: functional, organism-based; conditions: Human immunodeficiency virus 1, pNL4-3
[41] = system: Human immunodeficiency virus 1; assay: Antiviral activity against HIV-1 3B infected in human PBMC; assay type: functional, organism-based; conditions: Human immunodeficiency virus 1, 3B
[42] = system: PBMC; assay: Cytotoxic activity against human PBMC at 1000 uM after 14 days by trypan blue assay; assay type: cell-based; conditions: 336 h; how it was run: as §1
[43] = system: HeLa; assay: Cytotoxic activity against human HeLa cells at 1000 uM after 14 days by trypan blue assay; assay type: cell-based; conditions: 336 h; how it was run: as §1
[44] = system: H9; assay: Cytotoxic activity against human H9 cells at 1000 uM after 14 days by trypan blue assay; assay type: cell-based; conditions: h9, 336 h; how it was run: as §1
[45] = system: L1210; assay: Cytotoxic activity against mouse L1210 cells at 1000 uM after 14 days by trypan blue assay; assay type: cell-based; conditions: l1210, 336 h; how it was run: as §1

NC(=O)C(N)O (stereo not given)
Activity [1]: Non-toxic
Activity [2]: Non-toxic
Activity [3]: Non-toxic
Activity [4]: inactive
Activity [5]: inactive
EC50 [6]: 2000 µM
EC50 [7]: 2000 µM
EC50 [8]: 2000 µM
EC50 [9]: 2000 µM
inhibition [10]: Active
inhibition [11]: Active
inhibition [12]: Active
inhibition [13]: Active
inhibition [14]: Active
Activity [15]: 8%
Activity [16]: 11%
Activity [17]: 19%
Activity [18]: 33%
Activity [19]: 9%
Activity [20]: 6%
Activity [21]: 10%
Activity [22]: 4%
Activity [23]: 62%
EC50 [24]: 24 µM
EC50 [25]: 20 µM
EC50 [26]: 15 µM
EC50 [27]: 33 µM
EC50 [28]: 16 µM
EC50 [29]: 14 µM
EC50 [30]: 24 µM
EC50 [31]: 8.6 µM
EC50 [32]: 4.2 µM
EC50 [33]: 34 µM
EC50 [34]: 5.5 µM
EC50 [35]: 33 µM
EC50 [36]: 4.6 µM
EC50 [37]: 16 µM
EC50 [38]: 7.6 µM
EC50 [39]: 1 µM
EC50 [40]: 1 µM
EC50 [41]: 8 µM
Activity [42]: Non-toxic
Activity [43]: Non-toxic
Activity [44]: Non-toxic
Activity [45]: Non-toxic
